# Laboratory results taken from ChEMBL document CHEMBL3232994, “Searching for new derivatives of neocryptolepine: synthesis, antiproliferative, antimicrobial and antifungal activities” (Eur J Med Chem, 2014).
# The source made the active and inactive calls. No cut-off for these calls is given here.
# Key:
# [1] = test system: Bacillus spizizenii; assay: Antibacterial activity against Bacillus subtilis ATCC 6633 assessed as growth inhibition after 18 hrs by two-fold serial dilution method; type: functional; details: ATCC 6633, 18 h
# Summary of the method: (§1)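 Twofold serial agar dilution on Mueller–Hinton II agar per CLSI. Final inoculum 10⁴ CFU/mL, except Enterococcus hirae ATCC 10541 at 10⁵ CFU/mL. MIC read after 18 h at 35 °C.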
# [2] = test system: LoVo; assay: Cytotoxicity against human LoVo cells assessed as growth inhibition after 72 hrs by SRB assay; type: functional, cell-based
# Summary of the method: (§2)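 Cells were seeded at 10⁴/well in RPMI 1640/Opti-MEM (1:1) with 5% FBS, plus 0.01 mg/mL insulin for MCF-7, 24 h before dosing. Agents in water/medium were given at four tenfold final levels for 72 h. Cells were fixed with cold 50% TCA (1 h, 4 °C), stained with 0.4% SRB, cell-free blank. Triplicate wells, 3–5 repeats. IC50 relative to untreated control.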
# [3] = test system: Staphylococcus epidermidis; assay: Antibacterial activity against Staphylococcus epidermidis ATCC 12228 assessed as growth inhibition after 18 hrs by two-fold serial dilution method; type: functional; details: ATCC 12228, 18 h; summary of the method: as §1
# [4] = test system: Staphylococcus aureus; assay: Antibacterial activity against Staphylococcus aureus ATCC 6538 assessed as growth inhibition after 18 hrs by two-fold serial dilution method; type: functional; details: ATCC 6538, 18 h; summary of the method: as §1
# [5] = test system: BALB/3T3; assay: Cytotoxicity against mouse BALB/3T3 cells assessed as growth inhibition after 72 hrs by SRB assay; type: cell-based; details: BALB/3T3, 72 h
# Summary of the method: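 Mouse fibroblasts were kept in Dulbecco medium with 10% FBS, L-glutamine and pyruvate, and seeded at 10⁴/well 24 h before dosing. Agents were given at four tenfold final levels for 72 h. Cells were TCA-fixed (50%, 4 °C, 1 h) and stained with 0.4% SRB in 1% acetic acid. Triplicate wells, 3–5 repeats. IC50 versus untreated cells.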
# [6] = test system: Enterococcus hirae; assay: Antibacterial activity against Enterococcus hirae ATCC 10541 assessed as growth inhibition after 18 hrs by two-fold serial dilution method; type: functional; details: ATCC 10541, 18 h; summary of the method: as §1
# [7] = test system: Candida albicans; assay: Antifungal activity against Candida albicans ATCC 10231 assessed as growth inhibition after 18 hrs by two-fold serial dilution method; type: functional; details: ATCC 10231, 18 h
# Summary of the method: (§3)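 MIC by twofold serial dilution on RPMI agar per CLSI. Final inoculum 10⁴ CFU/mL. Plates read after 18 h at 35 °C.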
# [8] = test system: MCF7; assay: Cytotoxicity against human MCF7 cells assessed as growth inhibition after 72 hrs by SRB assay; type: functional, cell-based; details: MCF7, 72 h; summary of the method: as §2
# [9] = test system: Micrococcus luteus; assay: Antibacterial activity against Micrococcus luteus ATCC 9341 assessed as growth inhibition after 18 hrs by two-fold serial dilution method; details: ATCC 9341, 18 h
# [10] = test system: Staphylococcus aureus; assay: Antibacterial activity against Staphylococcus aureus ATCC 25923 assessed as growth inhibition after 18 hrs by two-fold serial dilution method; type: functional; details: ATCC 25923, 18 h; summary of the method: as §1
# [11] = test system: Candida parapsilosis; assay: Antifungal activity against Candida parapsilosis ATCC 22019 assessed as growth inhibition after 18 hrs by two-fold serial dilution method; type: functional; details: Lodderomyces parapsilosis, ATCC 22019, 18 h
# [12] = test system: KB; assay: Cytotoxicity against human KB cells assessed as growth inhibition after 72 hrs by SRB assay; type: functional, cell-based; summary of the method: as §2
# [13] = test system: Bacillus cereus; assay: Antibacterial activity against Bacillus cereus ATCC 11778 assessed as growth inhibition after 18 hrs by two-fold serial dilution method; type: functional; details: ATCC 11778, 18 h; summary of the method: as §1
# [14] = test system: Candida albicans; assay: Antifungal activity against Candida albicans ATCC 90028 assessed as growth inhibition after 18 hrs by two-fold serial dilution method; type: functional; details: ATCC 90028, 18 h; summary of the method: as §3
# [15] = test system: Staphylococcus aureus; assay: Antibacterial activity against Staphylococcus aureus ATCC 29213 assessed as growth inhibition after 18 hrs by two-fold serial dilution method; type: functional; details: ATCC 29213, 18 h; summary of the method: as §1
# [16] = test system: Candida albicans; assay: Antifungal activity against Candida albicans SN250 assessed as growth inhibition after 18 hrs by two-fold serial dilution method; type: functional; details: SN250, 18 h
# [17] = test system: Staphylococcus aureus; assay: Antibacterial activity against Staphylococcus aureus NCTC 4163 assessed as growth inhibition after 18 hrs by two-fold serial dilution method; type: functional; details: NCTC 4163, 18 h; summary of the method: as §1
# [18] = test system: Micrococcus luteus; assay: Antibacterial activity against Micrococcus luteus ATCC 10240 assessed as growth inhibition after 18 hrs by two-fold serial dilution method; type: functional; details: ATCC 10240, 18 h; summary of the method: as §1
# [19] = test system: A549; assay: Cytotoxicity against human A549 cells assessed as growth inhibition after 72 hrs by SRB assay; type: functional, cell-based; details: A549, 72 h; summary of the method: as §2
# [20] = test system: Candida albicans; assay: Antifungal activity against Candida albicans SN250 assessed as inhibition of biofilm formation < MIC after 24 hrs by XTT reduction assay; type: functional, organism-based
# [21] = test system: Candida albicans; assay: Antifungal activity against Candida albicans SN250 assessed as […] at 2.4 to 625 ug/mL after 24 hrs by XTT reduction assay; type: functional, organism-based
Compound,MIC [1],MIC [3],MIC [4],IC50 [5],MIC [6],MIC [7],MIC [9],MIC [10],MIC [11],IC50 [12],MIC [13],MIC [14],MIC [15],MIC [16],MIC [17],MIC [18],inhibition [20],inhibition [21],also measured
Cc1c2c3ccccc3nc-2n(C)c2ccc(NC(=O)[C@@H]3CCCN3)cc12.Cl,6.25 µg/mL,12.5 µg/mL,12.5 µg/mL,540 nM,100 µg/mL,100 µg/mL,6.25 µg/mL,50 µg/mL,50 µg/mL,470 nM,25 µg/mL,50 µg/mL,50 µg/mL,31.2 µg/mL,12.5 µg/mL,6.25 µg/mL,–,–,IC50 [2]: 70 nM; IC50 [8]: 620 nM; IC50 [19]: 120 nM
Cc1c2c3ccccc3nc-2n(C)c2ccccc12,50 µg/mL,100 µg/mL,100 µg/mL,5770 nM,200 µg/mL,12.5 µg/mL,50 µg/mL,200 µg/mL,12.5 µg/mL,–,100 µg/mL,12.5 µg/mL,100 µg/mL,12.5 µg/mL,100 µg/mL,50 µg/mL,Active,–,–
OC(Cn1cncn1)(Cn1cncn1)c1ccc(F)cc1F [FLUCONAZOLE],–,–,–,–,–,1 µg/mL,–,–,2 µg/mL,–,–,1 µg/mL,–,–,–,–,–,–,–
Cc1c2c3cc(NC(=O)CN)ccc3nc-2n(C)c2ccccc12.Cl.Cl,12.5 µg/mL,25 µg/mL,50 µg/mL,–,100 µg/mL,25 µg/mL,6.25 µg/mL,50 µg/mL,25 µg/mL,–,50 µg/mL,50 µg/mL,100 µg/mL,15.6 µg/mL,50 µg/mL,6.25 µg/mL,Active,–,–
Cc1c2c3ccccc3nc-2n(C)c2ccc(NC(=O)CNC(=O)CN)cc12.Cl,> 200 µg/mL,> 200 µg/mL,> 200 µg/mL,2110 nM,> 200 µg/mL,> 200 µg/mL,> 200 µg/mL,> 200 µg/mL,> 200 µg/mL,1540 nM,> 200 µg/mL,> 200 µg/mL,> 200 µg/mL,> 500 µg/mL,> 200 µg/mL,> 200 µg/mL,–,inactive,IC50 [2]: 1170 nM; IC50 [8]: 4110 nM; IC50 [19]: 1440 nM
Cc1c2c3cc(NC(=O)CNC(=O)[C@@H]4CCCN4)ccc3nc-2n(C)c2ccccc12.Cl.Cl,100 µg/mL,100 µg/mL,> 200 µg/mL,–,> 200 µg/mL,200 µg/mL,50 µg/mL,> 200 µg/mL,200 µg/mL,–,> 200 µg/mL,200 µg/mL,100 µg/mL,200 µg/mL,> 200 µg/mL,50 µg/mL,–,inactive,–
O=C(O)c1cn(C2CC2)c2cc(N3CCNCC3)c(F)cc2c1=O [CIPROFLOXACIN],< 0.125 µg/mL,0.25 µg/mL,0.25 µg/mL,–,4 µg/mL,–,2 µg/mL,0.5 µg/mL,–,–,1 µg/mL,–,0.5 µg/mL,–,0.25 µg/mL,1 µg/mL,–,–,–
Cc1c2c3cc(NC(=O)CNC(=O)CN)ccc3nc-2n(C)c2ccccc12.Cl.Cl,100 µg/mL,> 200 µg/mL,> 200 µg/mL,–,> 200 µg/mL,200 µg/mL,200 µg/mL,> 200 µg/mL,200 µg/mL,–,> 200 µg/mL,200 µg/mL,> 200 µg/mL,200 µg/mL,> 200 µg/mL,200 µg/mL,–,inactive,–
Cc1c2c3cc(NC(=O)[C@@H](N)Cc4cnc[nH]4)ccc3nc-2n(C)c2ccccc12.Cl,> 200 µg/mL,> 200 µg/mL,> 200 µg/mL,–,> 200 µg/mL,> 200 µg/mL,> 200 µg/mL,> 200 µg/mL,> 200 µg/mL,–,> 200 µg/mL,> 200 µg/mL,> 200 µg/mL,125 µg/mL,> 200 µg/mL,> 200 µg/mL,–,–,–
Cc1c2c3ccccc3nc-2n(C)c2ccc(NC(=O)CN)cc12.Cl,12.5 µg/mL,12.5 µg/mL,12.5 µg/mL,420 nM,100 µg/mL,100 µg/mL,6.25 µg/mL,12.5 µg/mL,100 µg/mL,420 nM,50 µg/mL,100 µg/mL,12.5 µg/mL,15.6 µg/mL,12.5 µg/mL,12.5 µg/mL,Active,–,IC50 [2]: 60 nM; IC50 [8]: 460 nM; IC50 [19]: 80 nM
Cc1c2c3cc(NC(=O)[C@@H]4CCCN4)ccc3nc-2n(C)c2ccccc12.Cl.Cl,12.5 µg/mL,12.5 µg/mL,12.5 µg/mL,–,100 µg/mL,200 µg/mL,6.25 µg/mL,50 µg/mL,200 µg/mL,–,50 µg/mL,200 µg/mL,50 µg/mL,200 µg/mL,12.5 µg/mL,6.25 µg/mL,Active,–,–
Cc1c2c3ccccc3nc-2n(C)c2ccc(NC(=O)[C@@H](N)Cc3cnc[nH]3)cc12.Cl,> 200 µg/mL,> 200 µg/mL,> 200 µg/mL,–,> 200 µg/mL,> 200 µg/mL,> 200 µg/mL,> 200 µg/mL,> 200 µg/mL,3880 nM,> 200 µg/mL,> 200 µg/mL,> 200 µg/mL,250 µg/mL,> 200 µg/mL,> 200 µg/mL,–,inactive,–
